How the values were obtained:
[1] = tested on: Trypanosoma brucei brucei; experiment: Antitrypanosomal activity against wild type Trypanosoma brucei brucei Lister 427 after 3 days by alamar blue assay; assay type: functional, organism-based
Outline: (§1)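 Bloodstream-form T. b. brucei (wild-type s427; TbAT1-KO, made from s427 by TbAT1 deletion; B48, selected from TbAT1-KO in vitro on pentamidine, lacking functional HAPT1). Cells were exposed to compound for 48 h, then resazurin (Alamar blue) was added for a further 24 h. A single fluorescence reading gave EC50.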

[2] = Selectivity index, ratio of EC50 for human HEK cells to EC50 for wild type Trypanosoma brucei brucei Lister 427; assay type: toxicity, cell-based, HEK293; settings: for selectivity ratio: HEK cells, read-out: Ratio EC50; for Ratio EC50: hek293
Outline: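 Ratio of EC₅₀ in HEK cells to EC₅₀ in wild-type T. b. brucei s427, both from resazurin assays.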

[3] = tested on: Trypanosoma brucei brucei; experiment: Antitrypanosomal activity against diminazene aceturate-resistant TbAT1 gene-deficient Trypanosoma brucei brucei AT1-KO after 3 days by alamar blue assay; assay type: functional, organism-based; outline: as §1
[4] = tested on: Trypanosoma brucei rhodesiense; experiment: Antitrypanosomal activity against Trypanosoma brucei rhodesiense STIB900 infected in rat L6 cells after 72 hrs by alamar blue assay; assay type: functional, organism-based
L6 = experiment: Cytotoxicity against rat L6 cells after 72 hrs by alamar blue assay; assay type: cell-based
[5] = tested on: Trypanosoma brucei brucei; experiment: Resistance factor, ratio of EC50 for diminazene aceturate-resistant TbAT1 gene-deficient Trypanosoma brucei brucei AT1-KO to EC50 for wild type Trypanosoma brucei brucei Lister 427; assay type: functional
Outline: (§2)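 Resistance factor is the EC50 in the resistant line (TbAT1-KO or B48) divided by the EC50 in wild-type s427. […] Resistant and wild-type EC50s were compared by Student t-test.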

[6] = tested on: Trypanosoma brucei brucei; experiment: Antitrypanosomal activity against diminazene-, pentamidine-, and melaminophenyl arsenical-resistant HAPT1-deficient Trypanosoma brucei brucei B48 after 3 days by alamar blue assay; assay type: functional, organism-based; outline: as §1
[7] = tested on: Trypanosoma brucei brucei; experiment: Resistance factor, ratio of EC50 for diminazene-, pentamidine-, and melaminophenyl arsenical-resistant HAPT1-deficient Trypanosoma brucei brucei B48 to EC50 for wild type Trypanosoma brucei brucei Lister 427; assay type: functional; outline: as §2
[8] = Selectivity index, ratio of EC50 for rat L6 cells to EC50 for Trypanosoma brucei rhodesiense STIB900; assay type: toxicity, cell-based; settings: for selectivity ratio: L6 cells, read-out: Ratio EC50; for Ratio EC50: l6
Outline: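 Ratio of EC₅₀ in L6 cells to EC₅₀ against T. b. rhodesiense STIB900, both from Alamar blue assays.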

[9] = Cytotoxicity against human HEK cells after 3 days by alamar blue assay; assay type: cell-based, HEK293
Outline: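 Human embryonic kidney cells tested by resazurin (Alamar blue) assay: 48 h with compound, then 24 h more after dye addition, single reading; EC₅₀ derived.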

[10] = Trypanosoma brucei, Lister 427, 72 h
[11] = Trypanosoma brucei, AT1-KO, 72 h
[12] = Trypanosoma brucei, STIB900, 72 h

Compound | EC50 [1, 10] [µM] | selectivity ratio [2] | EC50 [3, 11] [µM] | EC50 [4, 12] [µM] | EC50 (L6; Rattus norvegicus, L6, 72 h) [µM] | Ratio EC50 [5] | EC50 ([6]; Trypanosoma brucei, B48, 72 h) [µM] | Ratio EC50 [7] | selectivity ratio [8] | EC50 ([9]; Homo sapiens, HEK293, 72 h) [µM] | EC50 [1] [µM] | EC50 [3] [µM] | EC50 (L6; l6) [µM] | EC50 [6] [µM] | Ratio EC50 [8] | Ratio EC50 [2] | EC50 ([9]; hek293) [µM] | EC50 [4] [µM]
Cc1ccc([P+](CCc2ccc(CCc3ccc(CC[P+](c4ccc(C)cc4)(c4ccc(C)cc4)c4ccc(C)cc4)cc3)cc2)(c2ccc(C)cc2)c2ccc(C)cc2)cc1.[Cl-].[Cl-] | 0.125 | 103 | 0.094 | 0.027 | 1.09 | 0.8 | 0.089 | 0.7 | 40.3 | 12.8 |  |  |  |  |  |  |  | 
C[P+](Cc1ccc(C(=O)c2ccc(C[P+](C)(c3ccccc3)c3ccccc3)cc2)cc1)(c1ccccc1)c1ccccc1.[Br-].[Br-] | 1.53 | > 200 | 2.08 | 0.656 | 116 | 1.4 | 2.05 | 1.3 | 177 | > 300 |  |  |  |  |  |  |  | 
Cc1ccc([P+](Cc2ccc(CCc3ccc(C[P+](c4ccc(C)cc4)(c4ccc(C)cc4)c4ccc(C)cc4)cc3)cc2)(c2ccc(C)cc2)c2ccc(C)cc2)cc1.[Br-].[Br-] |  | 213 |  | 0.084 |  | 1 |  | 1 |  | 32.4 | 0.15 | 0.15 | 0.656 | 0.15 | 7.8 |  |  | 
Cc1ccc([P+](Cc2ccc(CCCc3ccc(C[P+](c4ccc(C)cc4)(c4ccc(C)cc4)c4ccc(C)cc4)cc3)cc2)(c2ccc(C)cc2)c2ccc(C)cc2)cc1.[Br-].[Br-] |  |  | 0.049 | 0.081 | 1.8 | 1.7 | 0.053 | 1.8 | 22 |  | 0.029 |  |  |  |  | 897 | 25.8 | 
O=C(c1ccc(C[P+](c2ccc(F)cc2)(c2ccc(F)cc2)c2ccc(F)cc2)cc1)c1ccc(C[P+](c2ccc(F)cc2)(c2ccc(F)cc2)c2ccc(F)cc2)cc1.[Br-].[Br-] | 0.85 | > 350 | 2.1 | 0.45 | 77.4 | 2.5 | 1.24 | 1.5 | 172 | > 300 |  |  |  |  |  |  |  | 
Cc1ccc([P+](Cc2ccc(CCc3ccc(C[P+](c4ccc(C)cc4)(c4ccc(C)cc4)c4ccc(C)cc4)cc3)cc2)(c2ccc(C)cc2)c2ccc(C)cc2)cc1.[Cl-].[Cl-] |  |  |  |  |  | 0.5 |  | 0.8 |  |  | 0.058 | 0.03 | 1.69 | 0.045 | 33.8 | 404 | 23.3 | 0.05
Cc1ccc([P+](Cc2ccc(C(=O)c3ccccc3)cc2)(c2ccc(C)cc2)c2ccc(C)cc2)cc1.[Br-] | 0.064 | 505 | 0.012 | 0.081 | 1.35 | 0.2 | 0.011 | 0.2 | 16.7 | 32.5 |  |  |  |  |  |  |  | 
Cc1ccc(C[P+](c2ccccc2)(c2ccccc2)c2ccccc2)cc1.[Cl-] | 0.023 | > 12500 | 0.024 | 0.216 | 10.4 | 1 | 0.023 | 1 | 48 | > 300 |  |  |  |  |  |  |  | 
COc1ccccc1[P+](Cc1ccc(Oc2ccc(C[P+](c3ccccc3OC)(c3ccccc3OC)c3ccccc3OC)cc2)cc1)(c1ccccc1OC)c1ccccc1OC.[Br-].[Br-] | 0.056 | 2520 | 0.057 | 0.153 | 1.27 | 1 | 0.045 | 0.8 | 8 | 141 |  |  |  |  |  |  |  | 
Cc1ccc([P+](Cc2ccc(Cc3ccc(C[P+](c4ccc(C)cc4)(c4ccc(C)cc4)c4ccc(C)cc4)cc3)cc2)(c2ccc(C)cc2)c2ccc(C)cc2)cc1.[Br-].[Br-] | 0.08 | 2900 | 0.08 | 0.099 | 2.33 | 1 | 0.074 | 0.9 | 24 | 233 |  |  |  |  |  |  |  | 
COc1ccccc1[P+](Cc1ccc(C(=O)c2ccc(C[P+](c3ccccc3OC)(c3ccccc3OC)c3ccccc3OC)cc2)cc1)(c1ccccc1OC)c1ccccc1OC.[Br-].[Br-] | 0.11 | 1180 | 0.16 | 0.2 | 9 | 1.5 | 0.08 | 0.7 | 45 | 131 |  |  |  |  |  |  |  | 
COc1ccc([P+](Cc2ccc(C(=O)c3ccc(C[P+](c4ccc(OC)cc4)(c4ccc(OC)cc4)c4ccc(OC)cc4)cc3)cc2)(c2ccc(OC)cc2)c2ccc(OC)cc2)cc1.[Br-].[Br-] | 0.32 | 529 | 0.52 | 0.29 | 11.8 | 1.6 | 0.23 | 0.7 | 40 | 172 |  |  |  |  |  |  |  | 
CC(C)[P+](Cc1ccc(Cc2ccc(C[P+](c3ccccc3)(c3ccccc3)C(C)C)cc2)cc1)(c1ccccc1)c1ccccc1.[Br-].[Br-] | 0.44 | > 680 | 0.4 | 0.534 | 3.44 | 0.9 | 0.43 | 1 | 6.4 | > 300 |  |  |  |  |  |  |  | 
C[P+](C)(Cc1ccc(CCc2ccc(C[P+](C)(C)c3ccccc3)cc2)cc1)c1ccccc1.[Br-].[Br-] | 2.59 | > 110 | 2.62 | 1.2 | 48.6 | 1 | 1.8 | 0.5 | 40 | > 300 |  |  |  |  |  |  |  | 
CC(C)[P+](Cc1ccc(Oc2ccc(C[P+](c3ccccc3)(c3ccccc3)C(C)C)cc2)cc1)(c1ccccc1)c1ccccc1.[Br-].[Br-] | 0.33 | > 900 | 0.33 | 0.585 | 5 | 1 | 0.33 | 1 | 8.6 | > 300 |  |  |  |  |  |  |  | 
Cc1ccc([P+](Cc2ccc(CCCc3ccc(C[P+](c4ccc(C)cc4)(c4ccc(C)cc4)c4ccc(C)cc4)cc3)cc2)(c2ccc(C)cc2)c2ccc(C)cc2)cc1.[Cl-].[Cl-] |  |  |  |  |  | 0.7 |  | 0.6 |  |  | 0.1 | 0.066 | 1.72 | 0.062 | 27.3 | 127 | 12.7 | 0.063
O=C(c1ccc(C[P+](c2ccc(Cl)cc2)(c2ccc(Cl)cc2)c2ccc(Cl)cc2)cc1)c1ccc(C[P+](c2ccc(Cl)cc2)(c2ccc(Cl)cc2)c2ccc(Cl)cc2)cc1.[Br-].[Br-] | 0.94 | 67 | 1.37 | 0.41 | 7.2 | 1.5 | 0.95 | 1 | 18 | 63 |  |  |  |  |  |  |  | 
C[P+](C)(Cc1ccc(C(=O)c2ccccc2)cc1)c1ccccc1.[Br-] | 42.7 | > 7 | 46.6 | 16.9 | > 241 | 1.1 | 45.8 | 1.1 |  | > 300 |  |  |  |  |  |  |  | 
CC[P+](CC)(Cc1ccc(C(=O)c2ccc(C[P+](CC)(CC)c3ccccc3)cc2)cc1)c1ccccc1.[Br-].[Br-] | 8.59 | > 35 | 17.8 | 2.9 | > 128 | 2.1 | 15.2 | 1.8 |  | > 300 |  |  |  |  |  |  |  | 
CC(C)C[P+](Cc1ccc(C(=O)c2ccc(C[P+](CC(C)C)(CC(C)C)CC(C)C)cc2)cc1)(CC(C)C)CC(C)C.[Br-].[Br-] | 2.62 | > 110 | 8.34 | 1.46 | > 116 | 3.2 | 6.3 | 2.4 |  | > 300 |  |  |  |  |  |  |  | 
CC[P+](CC)(CC)Cc1ccc(Oc2ccc(C[P+](CC)(CC)CC)cc2)cc1.[Br-].[Br-] | 36.5 | > 8 | 34.9 | 31.9 | 102 | 1 | 36.6 | 1 |  | > 300 |  |  |  |  |  |  |  | 
